Experimental data published in ChEMBL document CHEMBL1154352, “Toll-like receptor 7 selective synthetic oligoribonucleotide agonists: synthesis and structure-activity relationship studies” (J Med Chem, 2009).
The source made the active and inactive calls. No cut-off for these calls is given here.

Assays:
[1] = target: T1, Toll-like receptor 7 (Homo sapiens) (UniProt Q9NYK1); experiment: Activation of human TLR7 expressed in HEK293XL assessed as fold induction of NF-kappaB activity at 50 ug/ml after 18 hrs by reporter gene assay relative to control
T1 sequence (whole entry): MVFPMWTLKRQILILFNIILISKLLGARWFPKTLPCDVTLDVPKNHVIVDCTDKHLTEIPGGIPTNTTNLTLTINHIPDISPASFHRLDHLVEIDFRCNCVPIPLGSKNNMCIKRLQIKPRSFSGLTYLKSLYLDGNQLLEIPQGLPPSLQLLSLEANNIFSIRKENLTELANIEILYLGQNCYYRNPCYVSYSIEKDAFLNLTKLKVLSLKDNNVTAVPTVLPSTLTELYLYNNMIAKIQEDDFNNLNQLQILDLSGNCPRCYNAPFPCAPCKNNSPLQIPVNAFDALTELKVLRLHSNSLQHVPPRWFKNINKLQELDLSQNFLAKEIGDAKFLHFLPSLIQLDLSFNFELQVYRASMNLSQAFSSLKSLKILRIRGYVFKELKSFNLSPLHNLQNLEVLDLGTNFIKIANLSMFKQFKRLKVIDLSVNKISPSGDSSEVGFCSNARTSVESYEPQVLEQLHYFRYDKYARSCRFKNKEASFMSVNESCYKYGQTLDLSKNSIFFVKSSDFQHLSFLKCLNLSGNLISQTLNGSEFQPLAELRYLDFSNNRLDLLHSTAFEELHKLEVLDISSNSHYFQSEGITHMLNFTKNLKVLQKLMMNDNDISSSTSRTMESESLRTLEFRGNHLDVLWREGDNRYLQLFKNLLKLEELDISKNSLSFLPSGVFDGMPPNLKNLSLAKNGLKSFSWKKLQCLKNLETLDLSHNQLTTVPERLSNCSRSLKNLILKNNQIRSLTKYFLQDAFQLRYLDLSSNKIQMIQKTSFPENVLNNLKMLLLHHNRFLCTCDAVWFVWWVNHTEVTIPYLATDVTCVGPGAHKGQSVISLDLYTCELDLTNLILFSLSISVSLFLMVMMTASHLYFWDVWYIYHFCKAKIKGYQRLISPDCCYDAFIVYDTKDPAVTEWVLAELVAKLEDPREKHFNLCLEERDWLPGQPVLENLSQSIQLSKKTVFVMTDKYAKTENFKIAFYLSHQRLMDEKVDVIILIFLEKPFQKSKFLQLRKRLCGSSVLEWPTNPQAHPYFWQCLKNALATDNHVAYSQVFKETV
Summary of the method: (§1)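 HEK293 cells stably expressing human TLR7 or TLR8, transiently transfected with SEAP reporter plasmid; medium replaced, SIMRA compounds added, 18 h incubation. Supernatant SEAP measured by QuantiBlue; expressed as fold increase in NF-κB activity over PBS control. Tabulated data at 50 μg/mL, representative of three independent experiments.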

[2] = tested on: PBMC; experiment: Immunomodulatory activity in human PBMC assessed as induction of IFN-alpha at 100 ug/ml after 24 hrs
[3] = tested on: PBMC; experiment: Immunomodulatory activity in human PBMC assessed as induction of TNFalpha at 100 ug/ml after 24 hrs; type: functional, cell-based
Summary of the method: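 Human PBMCs plated at 5 × 10^6 cells/mL; compounds dissolved in PBS added at various concentrations, 37 °C for 24 h. Supernatant cytokines/chemokines quantified with human Luminex multiplex kit.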

[4] = target: Toll-like receptor 3 (Homo sapiens) (UniProt O15455); experiment: Activation of human TLR3 expressed in HEK293 assessed as induction of NF-kappaB activity reporter gene assay; type: cell-based
[5] = target: T2, Toll-like receptor 8 (Homo sapiens) (UniProt Q9NR97); experiment: Activation of human TLR8 expressed in HEK293XL assessed as fold induction of NF-kappaB activity at 50 ug/ml after 18 hrs by reporter gene assay relative to control; summary of the method: as §1
T2 sequence (whole entry): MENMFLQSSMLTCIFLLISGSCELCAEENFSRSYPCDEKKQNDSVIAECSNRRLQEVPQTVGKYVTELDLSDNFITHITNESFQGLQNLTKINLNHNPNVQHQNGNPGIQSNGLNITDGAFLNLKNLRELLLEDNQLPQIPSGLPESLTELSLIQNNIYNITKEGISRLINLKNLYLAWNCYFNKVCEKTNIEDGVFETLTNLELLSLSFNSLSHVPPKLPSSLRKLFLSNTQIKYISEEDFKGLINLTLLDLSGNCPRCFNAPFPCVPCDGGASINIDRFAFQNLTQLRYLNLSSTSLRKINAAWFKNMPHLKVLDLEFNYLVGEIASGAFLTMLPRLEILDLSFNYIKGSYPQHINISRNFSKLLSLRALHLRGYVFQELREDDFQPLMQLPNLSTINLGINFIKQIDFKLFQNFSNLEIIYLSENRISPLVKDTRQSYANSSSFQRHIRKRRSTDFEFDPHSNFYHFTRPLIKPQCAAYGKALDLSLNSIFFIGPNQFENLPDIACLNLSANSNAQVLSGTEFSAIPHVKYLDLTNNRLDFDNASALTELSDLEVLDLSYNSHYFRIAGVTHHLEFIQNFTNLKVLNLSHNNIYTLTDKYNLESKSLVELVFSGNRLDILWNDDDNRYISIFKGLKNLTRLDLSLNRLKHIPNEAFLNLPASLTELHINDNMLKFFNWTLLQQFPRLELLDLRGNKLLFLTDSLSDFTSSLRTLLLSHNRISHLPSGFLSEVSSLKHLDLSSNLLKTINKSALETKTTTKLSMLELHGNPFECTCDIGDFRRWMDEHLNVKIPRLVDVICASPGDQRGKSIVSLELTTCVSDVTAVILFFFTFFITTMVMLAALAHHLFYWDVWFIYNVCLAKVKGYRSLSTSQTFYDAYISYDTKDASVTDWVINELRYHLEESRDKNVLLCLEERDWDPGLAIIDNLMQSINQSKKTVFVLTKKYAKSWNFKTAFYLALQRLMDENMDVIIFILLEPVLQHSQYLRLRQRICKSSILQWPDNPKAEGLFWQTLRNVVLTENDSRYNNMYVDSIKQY

Sequence of Toll-like receptor 3 (Homo sapiens) (O15455 whole entry): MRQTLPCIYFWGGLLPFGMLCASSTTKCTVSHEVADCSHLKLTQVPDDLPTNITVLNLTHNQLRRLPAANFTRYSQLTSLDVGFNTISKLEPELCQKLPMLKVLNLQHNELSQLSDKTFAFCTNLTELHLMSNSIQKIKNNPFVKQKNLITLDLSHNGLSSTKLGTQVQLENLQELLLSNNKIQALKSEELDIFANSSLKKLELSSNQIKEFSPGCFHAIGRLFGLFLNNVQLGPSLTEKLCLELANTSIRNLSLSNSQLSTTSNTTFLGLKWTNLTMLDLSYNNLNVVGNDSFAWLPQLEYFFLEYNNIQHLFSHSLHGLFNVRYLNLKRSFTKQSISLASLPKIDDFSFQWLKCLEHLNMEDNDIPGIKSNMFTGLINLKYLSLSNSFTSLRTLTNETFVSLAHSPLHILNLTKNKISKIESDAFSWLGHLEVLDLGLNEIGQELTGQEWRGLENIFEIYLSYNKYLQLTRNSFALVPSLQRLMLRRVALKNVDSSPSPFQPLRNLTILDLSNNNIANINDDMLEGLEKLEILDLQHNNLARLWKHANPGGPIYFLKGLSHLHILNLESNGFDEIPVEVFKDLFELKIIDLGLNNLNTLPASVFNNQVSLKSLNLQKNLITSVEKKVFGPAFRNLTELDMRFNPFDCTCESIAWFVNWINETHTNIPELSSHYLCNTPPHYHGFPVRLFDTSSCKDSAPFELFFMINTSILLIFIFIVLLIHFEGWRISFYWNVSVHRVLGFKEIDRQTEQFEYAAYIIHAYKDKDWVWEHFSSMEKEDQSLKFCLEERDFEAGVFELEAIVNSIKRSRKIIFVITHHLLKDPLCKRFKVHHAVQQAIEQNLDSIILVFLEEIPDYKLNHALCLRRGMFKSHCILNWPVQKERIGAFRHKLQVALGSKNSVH

## Nc1ncnc2c1ncn2[C@@H]1O[C@H](CO)[C@@H](OP(=O)(S)OC[C@H]2O[C@@H](n3cnc4c(N)ncnc43)[C@H](O)[C@@H]2OP(=O)(S)OC[C@H]2O[C@@H](n3cnc4c(N)ncnc43)[C@H](O)[C@@H]2OP(=O)(S)OC[C@H]2O[C@@H](n3cnc4c(N)ncnc43)[C@H](O)[C@@H]2OP(=O)(S)OC[C@H]2O[C@@H](n3cnc4c(N)ncnc43)[C@H](O)[C@@H]2OP(=O)(S)OC[C@H]2O[C@@H](n3cnc4c(N)ncnc43)[C@H](O)[C@@H]2OP(=O)(S)OC[C@H]2O[C@@H](n3cnc4c(N)ncnc43)[C@H](O)[C@@H]2OP(=O)(S)OC[C@H]2O[C@@H](n3cnc4c(N)ncnc43)[C@H](O)[C@@H]2OP(=O)(S)OC[C@H]2O[C@@H](n3cnc4c(N)ncnc43)[C@H](O)[C@@H]2OP(=O)(S)OC[C@H]2O[C@@H](n3cnc4c(N)ncnc43)[C@H](O)[C@@H]2OP(=O)(S)OC[C@H]2O[C@@H](n3cnc4c(N)ncnc43)[C@H](O)[C@@H]2OP(=O)(S)OCC(O)COP(=O)(S)O[C@H]2[C@@H](O)[C@H](n3cnc4c(N)ncnc43)O[C@@H]2COP(=O)(S)O[C@H]2[C@@H](O)[C@H](n3cnc4c(N)ncnc43)O[C@@H]2COP(=O)(S)O[C@H]2[C@@H](O)[C@H](n3cnc4c(N)ncnc43)O[C@@H]2COP(=O)(S)O[C@H]2[C@@H](O)[C@H](n3cnc4c(N)ncnc43)O[C@@H]2COP(=O)(S)O[C@H]2[C@@H](O)[C@H](n3cnc4c(N)ncnc43)O[C@@H]2COP(=O)(S)O[C@H]2[C@@H](O)[C@H](n3cnc4c(N)ncnc43)O[C@@H]2COP(=O)(S)O[C@H]2[C@@H](O)[C@H](n3cnc4c(N)ncnc43)O[C@@H]2COP(=O)(S)O[C@H]2[C@@H](O)[C@H](n3cnc4c(N)ncnc43)O[C@@H]2COP(=O)(S)O[C@H]2[C@@H](O)[C@H](n3cnc4c(N)ncnc43)O[C@@H]2COP(=O)(S)O[C@H]2[C@@H](O)[C@H](n3cnc4c(N)ncnc43)O[C@@H]2COP(=O)(S)O[C@H]2[C@@H](O)[C@H](n3cnc4c(N)ncnc43)O[C@@H]2CO)[C@H]1O (stereo not given in full)
[1]
  fold change (FC): 0.3
[2]
  IFN-alpha: 0 pg/mL
[3]
  Activity: 1.6 pg/mL
[4]
  Activity: inactive
[5]
  fold change (FC): 0.7
